Data on 2 compounds can be found in ChEMBL document CHEMBL4257465, “Strigolactones: a plant phytohormone as novel anti-inflammatory agents” (Medchemcomm, 2018).

For series [1], the system named is RAW264.7. Briefly: Antiinflammatory activity in LPS-induced mouse RAW264.7 cells assessed as IL-6 levels at 10 uM pretreated for 2 hrs followed by LPS stimulation and measured after 6 hrs by ELISA (reference value: 472.3 +/- 25.8 pg/ml). It counts as functional. The method in brief:
(§1)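 RAW264.7 murine macrophages (DMEM, 10% serum, 37 °C, 5% CO2) seeded at 5 × 10^5 cells per well, pretreated 2 h with compound at 10, 5, 2.5 or 1.25 μM (DMSO 0.1% v/v), then LPS (E. coli 0127:B8) 100 ng mL−1 added. Supernatant TNF-α or IL-6 read by mouse ELISA kit after 6, 12 and 24 h. Mean ± SD, n = 3, three independent experiments.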
(ELISA stands for enzyme-linked immunosorbent assay.)

Series [2] deals with RAW264.7. As to the kind of experiment: Antiinflammatory activity in LPS-induced mouse RAW264.7 cells assessed as IL-6 levels at 1.25 uM pretreated for 2 hrs followed by LPS stimulation and measured after 24 hrs by ELISA (reference value: 1966.6 +/- 102.3 pg/ml). It counts as functional. In outline:
as §1

Series [3] deals with MAP kinase p38 (Mus musculus) (UniProt P47811+O08911+Q9WUI1+Q9Z1B7). As to the kind of experiment: Inhibition of LPS-induced p38 MAPK phosphorylation in mouse RAW264.7 cells after 4 hrs by Western blot analysis. The class given is cell-based. In outline: (§2)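 RAW264.7 cells at 2 × 10^6 per well given fresh medium with compound (10, 5, 2.5, 1.25 μM) plus LPS 500 ng mL−1 for 4 h. Lysed in IP buffer with 1 mM PMSF, protein by BCA. Run on 12.5% SDS-PAGE and blotted. Phospho and total ERK1/2 (Thr202/Tyr204), p38 (Thr180/Tyr182), IκBα (Ser32/36) and NF-κB p65 detected by ECL. Mean ± SD, n = 3.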
(A western blot detects proteins with antibodies after separation by electrophoresis.)

Series [4] has as its system RAW264.7. As to the kind of experiment: Antiinflammatory activity in LPS-induced mouse RAW264.7 cells assessed as TNFalpha levels at 5 uM pretreated for 2 hrs followed by LPS stimulation and measured after 24 hrs by ELISA (reference value: 9653.7 +/- 377.3 pg/ml). The class given is functional. In outline: as §1
For series [5], the system named is RAW264.7. Briefly: Antiinflammatory activity in LPS-induced mouse RAW264.7 cells assessed as IL-6 levels at 2.5 uM pretreated for 2 hrs followed by LPS stimulation and measured after 12 hrs by ELISA (reference value: 1394 +/- 62.6 pg/ml). It counts as functional. In outline:
as §1

Series [6] concerns RAW264.7. As to the kind of experiment: Antiinflammatory activity in LPS-induced mouse RAW264.7 cells assessed as TNFalpha levels at 2.5 uM pretreated for 2 hrs followed by LPS stimulation and measured after 6 hrs by ELISA (reference value: 4377.1 +/- 318.6 pg/ml). It counts as functional. The method in brief: as §1
Series [7] is described as follows: Cytotoxicity against mouse RAW264.7 cells assessed as cell viability at 10 uM after 48 hrs by MTT assay (reference value: 100%). The settings on record: read-out: Activity. It counts as cell-based. In outline: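 RAW264.7 cells seeded at 4 × 10^3 per well, cultured overnight, exposed to compound (DMSO 0.1% v/v) for 48 h. MTT 0.5 mg mL−1 added for 4 h at 37 °C, formazan dissolved in DMSO, OD570 read. Viability relative to medium-only cells set as 100%. Mean ± SD (n = 5), three independent experiments.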
For orientation: Tetrazolium dyes change colour on reduction, which living cells bring about.

For series [8], the target named is T1, NF-kappa-B inhibitor alpha (Mus musculus) (UniProt Q9Z1E3).
T1 sequence (whole entry): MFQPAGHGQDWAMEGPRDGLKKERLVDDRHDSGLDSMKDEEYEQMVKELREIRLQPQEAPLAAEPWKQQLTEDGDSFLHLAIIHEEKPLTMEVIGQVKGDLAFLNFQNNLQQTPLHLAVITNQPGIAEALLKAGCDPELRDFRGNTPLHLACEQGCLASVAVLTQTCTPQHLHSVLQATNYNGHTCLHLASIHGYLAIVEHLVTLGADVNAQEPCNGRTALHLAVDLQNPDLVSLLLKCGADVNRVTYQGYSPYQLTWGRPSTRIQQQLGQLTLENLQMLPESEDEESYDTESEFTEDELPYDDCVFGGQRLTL
As to the kind of experiment: Inhibition of LPS-induced IkappaBalpha phosphorylation in mouse RAW264.7 cells after 4 hrs by Western blot analysis. The class given is cell-based. The method in brief:
as §2

The test system of series [9] is RAW264.7. As to the kind of experiment: Antiinflammatory activity in LPS-induced mouse RAW264.7 cells assessed as IL-6 levels at 2.5 uM pretreated for 2 hrs followed by LPS stimulation and measured after 24 hrs by ELISA (reference value: 1966.6 +/- 102.3 pg/ml). The class given is functional. The method in brief:
as §1

Series [10] relates to RAW264.7. Briefly: Antiinflammatory activity in LPS-induced mouse RAW264.7 cells assessed as IL-6 levels at 5 uM pretreated for 2 hrs followed by LPS stimulation and measured after 12 hrs by ELISA (reference value: 1394 +/- 62.6 pg/ml). It counts as functional. In outline: as §1
In series [11] the test system is RAW264.7. Briefly: Antiinflammatory activity in LPS-induced mouse RAW264.7 cells assessed as TNFalpha levels at 2.5 uM pretreated for 2 hrs followed by LPS stimulation and measured after 12 hrs by ELISA (reference value: 5313.7 +/- 420.9 pg/ml). The class given is functional.
Series [12] relates to RAW264.7. Briefly: Antiinflammatory activity in LPS-induced mouse RAW264.7 cells assessed as IL-6 levels at 2.5 uM pretreated for 2 hrs followed by LPS stimulation and measured after 6 hrs by ELISA (reference value: 472.3 +/- 25.8 pg/ml). The class given is functional. In outline: as §1

Take `CC1=C[C@@H](O/C=C2/C(=O)O[C@H]3c4ccccc4C[C@@H]23)OC1=O`: the Activity in the series on RAW264.7 [1] stood at 340.6 pg/mL; in the series with RAW264.7 [2], 1936.5 pg/mL; with RAW264.7 [4], 9318.5 pg/mL; with RAW264.7 [5], 1296 pg/mL; with RAW264.7 [6], 4307.9 pg/mL; in the series with RAW264.7 [9], 1787.6 pg/mL. The Activity in the series on RAW264.7 [10] amounted to 1177 pg/mL; with RAW264.7 [11] it was 5212.4 pg/mL; with RAW264.7 [12] it was 447.9 pg/mL. The inhibition entry in series [3] and in [8] was “Dose-dependent effect” each time. The viability at 48 h, 10 µM in series [7] came to 99.2%.

In the case of `CC1=C[C@H](O/C=C2/C(=O)O[C@@H]3c4ccccc4C[C@H]23)OC1=O`, the Activity in the series with RAW264.7 [1] was 302.3 pg/mL; in the series with RAW264.7 [2], 1892.3 pg/mL; in the series with RAW264.7 [4], 9085.5 pg/mL; in the series with RAW264.7 [5], 1267.7 pg/mL; in the series with RAW264.7 [6], 4276.9 pg/mL; in the series on RAW264.7 [9], 1729.3 pg/mL. Further, the Activity in the series with RAW264.7 [10] amounted to 1090.7 pg/mL; in the series with RAW264.7 [11], 5186.9 pg/mL; with RAW264.7 [12] it was 433.6 pg/mL. For the same compound, the inhibition entry in [3] and in series [8] was “Dose-dependent effect” throughout. Moreover, in series [7], the viability at 48 h, 10 µM was determined as 100%.
